Results as given in ChEMBL document CHEMBL3627669, “Wittig derivatization of sesquiterpenoid polygodial leads to cytostatic agents with activity against drug resistant cancer cells and capable of pyrrolylation of primary amines” (2015).
Active and inactive are the calls of the source. The calls are words filed in the database; no cut-off is given here.

Columns and labels:
A549 = assay: Cytotoxicity against human A549 cells assessed as growth inhibition incubated for 72 hrs by MTT assay; type: functional; conditions: A549, 72 h
Procedure, shortened: (§1)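 MTT assay. Stocks of 100 or 50 mM in DMSO. Cells seeded at line-dependent density, grown 24–72 h, then treated across […] for 72 h. Negative control 0.1% DMSO, positive control 1 μM phenylarsine oxide. GI50 is the concentration reducing viability 50% relative to control, averaged over experiments each run in sextuplicate.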

SK-MEL-28 = assay: Cytotoxicity against human SK-MEL-28 cells assessed as growth inhibition incubated for 72 hrs by MTT assay; type: functional; conditions: SK-MEL-28, 72 h; procedure, shortened: as §1
MCF7 = assay: Cytotoxicity against human MCF7 cells assessed as growth inhibition incubated for 72 hrs by MTT assay; type: functional; conditions: MCF7, 72 h; procedure, shortened: as §1
[1] = Cytotoxicity against human U373 cells assessed as growth inhibition incubated for 72 hrs by MTT assay; type: functional, U-373MG ATCC; conditions: U373 MG; procedure, shortened: as §1
[2] = Cytotoxicity against human Hs683 cells assessed as growth inhibition incubated for 72 hrs by MTT assay; type: functional; conditions: Hs 683, 72 h; procedure, shortened: as §1
[3] = biological target: Transient receptor potential cation channel subfamily V member 1 (Rattus norvegicus) (UniProt O35433); assay: Displacement of [3H]-RTX from vanilloid site of TRPV1 receptor in rat spinal cord at 10 uM incubated for 60 mins by scintillation counting analysis
Chain of Transient receptor potential cation channel subfamily V member 1 (Rattus norvegicus) (O35433 whole entry): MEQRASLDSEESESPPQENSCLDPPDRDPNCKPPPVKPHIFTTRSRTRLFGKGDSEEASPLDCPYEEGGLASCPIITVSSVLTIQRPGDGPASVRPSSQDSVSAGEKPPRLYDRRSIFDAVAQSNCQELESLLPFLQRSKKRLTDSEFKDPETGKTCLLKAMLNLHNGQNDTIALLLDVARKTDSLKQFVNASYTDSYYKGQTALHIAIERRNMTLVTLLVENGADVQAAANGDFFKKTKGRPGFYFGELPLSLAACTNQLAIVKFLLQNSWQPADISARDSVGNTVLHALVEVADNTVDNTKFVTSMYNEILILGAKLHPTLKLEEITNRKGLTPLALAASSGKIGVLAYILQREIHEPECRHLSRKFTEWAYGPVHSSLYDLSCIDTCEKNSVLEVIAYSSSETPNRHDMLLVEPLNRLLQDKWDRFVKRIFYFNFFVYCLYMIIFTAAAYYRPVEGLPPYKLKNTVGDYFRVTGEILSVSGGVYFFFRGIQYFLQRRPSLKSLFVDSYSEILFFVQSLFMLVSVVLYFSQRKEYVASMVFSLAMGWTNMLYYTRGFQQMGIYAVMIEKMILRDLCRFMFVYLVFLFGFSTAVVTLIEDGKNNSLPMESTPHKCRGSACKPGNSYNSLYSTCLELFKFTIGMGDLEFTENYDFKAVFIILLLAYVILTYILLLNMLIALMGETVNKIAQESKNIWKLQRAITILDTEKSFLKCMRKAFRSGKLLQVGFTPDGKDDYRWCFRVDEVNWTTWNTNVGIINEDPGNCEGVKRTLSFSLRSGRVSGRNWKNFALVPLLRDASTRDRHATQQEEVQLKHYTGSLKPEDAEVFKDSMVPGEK
Procedure, shortened: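 Rat spinal cord homogenized in buffer A (pH 7.4, HEPES/sucrose salts). Membranes collected from a 35,000g spin. Binding run with 0.5 mg/mL membranes, 0.25 mg/mL BSA, 2 nM [3H]-RTX, and compound at 10 μM, for 60 min at 37 °C. Nonspecific binding defined with 100 μM unlabeled RTX. Reaction stopped on ice with α1-acid glycoprotein, then centrifuged and the pellet counted by scintillation. Result is % specific binding, mean ± SEM of 3 experiments.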

[4] = biological target: Transient receptor potential cation channel subfamily V member 1 (Homo sapiens) (UniProt Q8NER1); assay: Activity at TRPV1 in human MDA-MB--231 cells assessed as transient and synchronous increase in cytosolic Ca2+ level at 80 uM by FURA2-based fluorescence imaging analysis; type: cell-based
Chain of Transient receptor potential cation channel subfamily V member 1 (Homo sapiens) (Q8NER1 whole entry): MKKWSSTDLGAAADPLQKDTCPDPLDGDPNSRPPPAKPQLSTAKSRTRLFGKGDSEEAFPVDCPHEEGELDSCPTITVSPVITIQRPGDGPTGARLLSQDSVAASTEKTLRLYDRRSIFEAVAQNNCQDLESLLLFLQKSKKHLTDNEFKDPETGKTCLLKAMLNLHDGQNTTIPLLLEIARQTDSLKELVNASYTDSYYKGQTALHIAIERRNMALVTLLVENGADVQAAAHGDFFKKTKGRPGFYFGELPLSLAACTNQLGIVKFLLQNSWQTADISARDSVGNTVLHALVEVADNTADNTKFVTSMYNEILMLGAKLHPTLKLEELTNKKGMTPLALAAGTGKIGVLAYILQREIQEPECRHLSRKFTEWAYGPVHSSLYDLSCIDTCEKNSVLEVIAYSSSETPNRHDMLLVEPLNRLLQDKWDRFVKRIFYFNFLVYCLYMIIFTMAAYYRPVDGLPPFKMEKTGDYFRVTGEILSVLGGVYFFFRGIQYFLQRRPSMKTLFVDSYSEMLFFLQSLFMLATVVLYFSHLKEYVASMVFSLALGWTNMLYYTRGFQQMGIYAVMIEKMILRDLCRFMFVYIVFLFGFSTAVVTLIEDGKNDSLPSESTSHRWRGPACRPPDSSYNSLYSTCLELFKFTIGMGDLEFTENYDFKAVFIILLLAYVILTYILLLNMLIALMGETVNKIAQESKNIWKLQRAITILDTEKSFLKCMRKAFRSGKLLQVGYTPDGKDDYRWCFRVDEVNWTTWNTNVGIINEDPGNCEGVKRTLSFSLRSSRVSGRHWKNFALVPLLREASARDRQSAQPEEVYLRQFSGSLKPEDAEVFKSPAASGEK

U-373MG ATCC [5] = assay: Cytotostatic activity on human U373 cells assessed as change in cell morphology at 100 uM after 72 hrs by videomicroscopic analysis; type: functional, cell-based
U-373MG ATCC [6] = assay: Cytotoxicity against human U373 cells assessed as necrotic and late apoptotic cells at 100 uM after 72 hrs by Trypan blue assay; type: functional, cell-based
Procedure, shortened: (§2)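 U373 cells treated 72 h, stained with trypan blue and imaged. Cells were then fixed with ice-cold methanol and restained as an internal positive control. Single experiment in triplicate.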

[7] = biological target: Transient receptor potential cation channel subfamily V member 1 (Homo sapiens) (UniProt Q8NER1); assay: Activity at TRPV1 in human MDA-MB--231 cells assessed as transient and synchronous increase in cytosolic Ca2+ level at 80 uM in presence of TRPV1 blocker capsazepine by FURA2-based fluorescence imaging analysis; type: cell-based
Glioma cell [8] = assay: Cytotoxicity against cdkn2a-deficient mouse neurosphere glioma cells at 10 uM after 24 hrs; type: functional, cell-based
Procedure, shortened: (§3)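 Primary glioma neurosphere cultures were plated at 0.015×10^6 cells/well (5 replicates) in phenol red-free DMEM-F12. Cells were mixed with bis-AAF-R110 and incubated 2 h at 37 °C, with fluorescence read at 485/520 nm. Signal was blank-subtracted and expressed as fold change over vehicle (mean ± SD, two independent experiments).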

Glioma cell [9] = assay: Cytotoxicity against cdkn2a-deficient EGFRvIII amplified mouse neurosphere glioma cells using bis-AAF-R110 as substrate at 10 uM preincubated for 24 hrs followed by substrate addition measured after 2 hrs by fluorescence analysis; type: functional, cell-based; procedure, shortened: as §3
Glioma cell [10] = assay: Cytotoxicity against cdkn2a/TRPV1 doubly deficient PDGFB amplified mouse neurosphere glioma cells using bis-AAF-R110 as substrate at 10 uM preincubated for 24 hrs followed by substrate addition measured after 2 hrs by fluorescence analysis; type: functional, cell-based; procedure, shortened: as §3
[11] = Cytotoxicity against human MES-SA cells assessed as growth inhibition incubated for 48 hrs by MTT assay; type: functional
Procedure, shortened: (§4)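 MTT assay on MES-SA and MES-SA/Dx5 uterine sarcoma cells in RPMI-1640 with 10% FBS. Dx5 cells were selected by stepwise doxorubicin exposure from 100 to 500 nM and maintained in 500 nM doxorubicin. Cells treated 48 h. GI50 is the concentration reducing viability 50% relative to DMSO control, from two independent experiments with 4 replicates each.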

[12] = Cytotoxicity against human MES-SA/Dx5 cells assessed as growth inhibition incubated for 48 hrs by MTT assay; type: functional; conditions: MES-SA/Dx5, 48 h; procedure, shortened: as §4
SCC-4 = assay: Cytotoxicity against docetaxel-resistant human SCC4 cells assessed as growth inhibition; type: functional, cell-based
SCC-25 = assay: Cytotoxicity against cisplatin-resistant human SCC25 cells assessed as growth inhibition; type: functional, cell-based
PC-3 = assay: Cytotoxicity against docetaxel-resistant human PC3 cells assessed as growth inhibition; type: functional, cell-based
Glioma cell [13] = assay: Cytotoxicity against cdkn2a-deficient mouse neurosphere glioma cells at 20 uM after 24 hrs; type: functional, cell-based
Glioma cell [14] = assay: Cytotoxicity against cdkn2a-deficient EGFRvIII amplified mouse neurosphere glioma cells using bis-AAF-R110 as substrate at 20 uM preincubated for 24 hrs followed by substrate addition measured after 2 hrs by fluorescence analysis; type: functional, cell-based
Procedure, shortened: (§5)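 GBM neurosphere primary cultures carrying cdkn2a deletion with PDGFB or EGFRvIII amplification. Plated at 0.015×10^6 cells/well, 5 replicates per condition, in DMEM-F12 without phenol red. Cell suspension then mixed with bis-AAF-R110 substrate for 2 h at 37 °C and fluorescence read at 485/520 nm. After blank subtraction, signals were normalized to vehicle (=1) to give fold relative cytotoxicity. Mean ± SD of two independent experiments.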

Glioma cell [15] = assay: Cytotoxicity against cdkn2a/TRPV1 doubly deficient PDGFB amplified mouse neurosphere glioma cells using bis-AAF-R110 as substrate at 20 uM preincubated for 24 hrs followed by substrate addition measured after 2 hrs by fluorescence analysis; type: functional, cell-based; procedure, shortened: as §5
[16] = biological target: Transient receptor potential cation channel subfamily V member 1 (Homo sapiens) (UniProt Q8NER1); assay: Activity at TRPV1 in human MDA-MB--231 cells assessed as sustained and asynchronous increase in cytosolic Ca2+ level at 20 uM by FURA2-based fluorescence imaging analysis; type: cell-based
U-373MG ATCC [17] = assay: Cytotostatic activity on human U373 cells assessed as change in cell morphology at 25 uM after 72 hrs by videomicroscopic analysis; type: functional, cell-based
U-373MG ATCC [18] = assay: Cytotostatic activity on human U373 cells assessed as change in cell morphology at 35 uM after 72 hrs by videomicroscopic analysis; type: functional, cell-based
U-373MG ATCC [19] = assay: Cytotoxicity against human U373 cells assessed as necrotic and late apoptotic cells at 35 uM after 72 hrs by Trypan blue assay; type: functional, cell-based; procedure, shortened: as §2

`CC1(C)CCC[C@]2(C)[C@@H](C=O)C(/C=C/C#N)=CC[C@@H]12` showed a GI50 (A549) of 27 µM, a GI50 (SK-MEL-28) of 42 µM and a GI50 (MCF7) of 31 µM. It also gave a GI50 [1] of 36 µM and a GI50 [2] of 28 µM.
Compound `CC(C)(C)OC(=O)/C=C/C1=CC[C@H]2C(C)(C)CCC[C@]2(C)[C@H]1C=O` has a GI50 (A549) of 29 µM, a GI50 (SK-MEL-28) of 41 µM and a GI50 (MCF7) of 32 µM. For the same compound, the GI50 [1] was 40 µM and the GI50 [2] was 29 µM.
Compound `CCOC(=O)/C(C)=C/C1=CC[C@H]2C(C)(C)CCC[C@]2(C)[C@H]1C=O` has a GI50 (A549) of 26 µM, a GI50 (SK-MEL-28) of 37 µM and a GI50 (MCF7) of 27 µM. For the same compound, the GI50 [1] was 37 µM and the GI50 [2] was 28 µM.
Compound `CC1(C)CCC[C@]2(C)[C@@H](C=O)C(C=O)=CC[C@@H]12` [POLYGODIAL] has a GI50 (A549) of 90 µM, a GI50 (SK-MEL-28) of 65 µM and a GI50 (MCF7) of 75 µM. For the same compound, the GI50 [1] was over 100 µM, the GI50 [2] was 95 µM and the inhibition [3] was 76%. The Activity [4] was “Active”, the Activity (U-373MG ATCC [5]) was “inactive” and the Activity (U-373MG ATCC [6]) was “Active”. The Activity [7] was “inactive”.
In the case of `C=C(C)[C@@H]1CCC(C)=C[C@H]1c1c(O)cc(CCCCC)cc1O`, the “growth inhibition (GI)” value (Glioma cell [8]) is reported as “Active”, the “growth inhibition (GI)” value (Glioma cell [9]) is reported as “Active” and the “growth inhibition (GI)” value (Glioma cell [10]) is reported as “inactive”.
Compound `COC(=O)/C=C/C1=CC[C@H]2C(C)(C)CCC[C@]2(C)[C@H]1C=O` has a GI50 (A549) of 21 µM, a GI50 (SK-MEL-28) of 27 µM and a GI50 (MCF7) of 7 µM. For the same compound, the GI50 [1] was 22 µM, the GI50 [2] was 24 µM and the GI50 [11] was 40 µM. The GI50 [12] was 45 µM, the “growth inhibition (GI)” value (SCC-4) was “Active” and the “growth inhibition (GI)” value (SCC-25) was “Active”. For the same compound, the “growth inhibition (GI)” value (PC-3) was “Active”, the “growth inhibition (GI)” value (Glioma cell [13]) was “Active” and the “growth inhibition (GI)” value (Glioma cell [14]) was “Active”. For the same compound, the “growth inhibition (GI)” value (Glioma cell [15]) was “Active”, the Activity [3] was “inactive” and the Activity [16] was “Active”. For the same compound, the Activity (U-373MG ATCC [17]) was “Active”.
`CC(=O)/C=C/C1=CC[C@H]2C(C)(C)CCC[C@]2(C)[C@H]1C=O` gave a GI50 (A549) of 24 µM, a GI50 (SK-MEL-28) of 28 µM and a GI50 (MCF7) of 20 µM. For the same compound, the GI50 [1] was 25 µM and the GI50 [2] was 22 µM.
Compound `C#CCCCOC(=O)/C=C/C1=CC[C@H]2C(C)(C)CCC[C@]2(C)[C@H]1C=O` has a GI50 (A549) of 30 µM, a GI50 (SK-MEL-28) of 36 µM and a GI50 (MCF7) of 30 µM. For the same compound, the GI50 [1] was 35 µM, the GI50 [2] was 33 µM and the Activity (U-373MG ATCC [18]) was “Active”. The Activity (U-373MG ATCC [19]) was “inactive”.
`CC[C@]1(O)C[C@@H]2CN(CCc3c([nH]c4ccccc34)[C@@](C(=O)OC)(c3cc4c(cc3OC)N(C)[C@H]3[C@@](O)(C(=O)OC)[C@H](OC(C)=O)[C@]5(CC)C=CCN6CC[C@]43[C@@H]65)C2)C1` [VINBLASTINE] gave a GI50 [11] of 0.006 µM and a GI50 [12] of 5 µM.
`CCOC(=O)/C=C/C1=CC[C@H]2C(C)(C)CCC[C@]2(C)[C@H]1C=O` gave a GI50 (A549) of 25 µM, a GI50 (SK-MEL-28) of 29 µM and a GI50 (MCF7) of 30 µM. It also gave a GI50 [1] of 37 µM and a GI50 [2] of 29 µM.
`CC(=O)O[C@H]1C(=O)[C@@]2(C)[C@H]([C@H](OC(=O)c3ccccc3)[C@]3(O)C[C@H](OC(=O)[C@H](O)[C@@H](NC(=O)c4ccccc4)c4ccccc4)C(C)=C1C3(C)C)[C@]1(OC(C)=O)CO[C@@H]1C[C@@H]2O` [PACLITAXEL] gave a GI50 [11] of 0.007 µM and a GI50 [12] of 10 µM.
`CC1(C)CCC[C@]2(C)[C@@H](C=O)C(/C=C/C(=O)OCc3ccccc3)=CC[C@@H]12` gave a GI50 (A549) of 28 µM, a GI50 (SK-MEL-28) of 39 µM and a GI50 (MCF7) of 27 µM. The GI50 [1] was 39 µM and the GI50 [2] was 31 µM.
In the case of `COC(=O)/C=C/C=C/C1=CC[C@H]2C(C)(C)CCC[C@]2(C)[C@H]1C=O`, the GI50 (A549) is reported as 29 µM, the GI50 (SK-MEL-28) is reported as 25 µM and the GI50 (MCF7) is reported as 31 µM. The GI50 [1] was 27 µM and the GI50 [2] was 12 µM.
